4 compounds from ChEMBL document CHEMBL1909636, “Evaluation of the antiproliferative activity of diterpene isonitriles from the sponge Pseudoaxinella flava in apoptosis-sensitive and apoptosis-resistant cancer cell lines” (2011) can be followed below.

In assay [1] the test system is PC-3. The experiment in a line: Cytotoxicity against human PC3 cells assessed as cell death at IC50 by quantitative video microscopy analysis. It counts as functional, cell-based. The method, boiled down: (§1)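 PC3 cells were treated for 72 h at a single concentration taken from the 72 h MTT growth assay and followed by computer-assisted phase-contrast videomicroscopy. Dead cells were scored as rounded and refringent, and cytostatic action was distinguished as inhibited proliferation without cell death. Morphology was examined at ×100 and, for high-magnification views, ×500.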

The subject of assay [2] is PC-3. The experiment in a line: Growth inhibition of human PC3 cells after 72 hrs by MTT colorimetric assay. Format: functional. As to conditions: PC-3, 72 h. The gist of the method: (§2)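 Cells were exposed to the compound over a range of concentrations for three days (72 h) and growth was read by MTT colorimetric assay. IC50 is the concentration that reduces global growth of the cell population by 50%.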
In general terms: Tetrazolium assays rely on reduction of a dye to a coloured formazan, in cell work by metabolically active cells.

In assay [3] the test system is PC-3. The experiment in a line: Induction of apoptosis in human PC3 cells assessed as vacuolization after 72 hrs at IC50 by quantitative video microscopy analysis. It counts as functional, cell-based.
Assay [4] in a line: Growth inhibition of human Hs683 cells after 72 hrs by MTT colorimetric assay. It counts as functional. The settings on record: Hs 683, 72 h. The method, boiled down: as §2
The nature of assay [5]: Growth inhibition of human U373 cells after 72 hrs by MTT colorimetric assay. As to conditions: U373 MG. It counts as functional, U-373MG ATCC. The gist of the method: as §2
The test system of assay [6] is PC-3. The experiment in a line: Cytostatic activity in human PC3 cells at IC50 by quantitative video microscopy analysis. Format: functional, cell-based. The gist of the method:
as §1

The next assay concerns LoVo. The experiment in a line: Growth inhibition of human LoVo cells after 72 hrs by MTT colorimetric assay. Format: functional. The method, boiled down: as §2
The subject of another assay is A549. Description: Growth inhibition of human A549 cells after 72 hrs by MTT colorimetric assay. Format: functional. The settings on record: A549, 72 h. The gist of the method: as §2
The test system of the next assay is SK-MEL-28. The experiment in a line: Growth inhibition of human SK-MEL-28 cells after 72 hrs by MTT colorimetric assay. As to conditions: SK-MEL-28, 72 h. It counts as functional. The gist of the method: as §2

Molecules are shown by their SMILES. The source made the active and inactive calls. The rule behind the calls is not given here.

Turning to `[C-]#[N+][C@@]1(C)CC[C@H]2[C@H]3[C@@H](C(=C)CC[C@H]31)[C@H](C=C(C)C)C[C@@H]2C`, the outcome in the assay on PC-3 [1] and in the assay with PC-3 [3] was Active. Moreover, the GI50 (commonly the concentration at which growth is held to half of that of the control) with PC-3 [2] is 7 µM.
In the case of `[C-]#[N+][C@@]1(C)CC[C@H]2[C@H]3[C@@H](C(=C)CC[C@H]31)[C@H](CC(=C)C)C[C@@H]2C`, the outcome in the assay on PC-3 [1] was Active. Halving of growth with PC-3 [2] (GI50) required 7 µM.
As for `[C-]#[N+]C(C)(C)C[C@@H]1C[C@H](C)[C@H]2CC[C@H](C)[C@@]3([N+]#[C-])CCC(=C)[C@@H]1[C@H]23` [DIISOCYANOAMPHILECTENE], the GI50 came to 50 µM in assay [4]; 25 µM in [5]; 3 µM with LoVo; 42 µM in the assay on A549; 1 µM in the assay on PC-3 [2]; 6 µM with SK-MEL-28. Further, in the assay on PC-3 [6], the outcome was Active.
`[C-]#[N+]C(C)(C)C[C@@H]1C[C@H](C)[C@H]2CC[C@](C)([N+]#[C-])[C@@H]3CCC(=C)[C@@H]1[C@H]23`: the GI50 in assay [4] is 4 µM; in assay [5] it was 10 µM; with LoVo, 3 µM; in the assay on A549, 16 µM; in the assay on PC-3 [2], 3 µM; in the assay on SK-MEL-28 it was 32 µM. The result in the assay with PC-3 [6] was Active.
